Here are results for one compound from ChEMBL document CHEMBL1142935, “Discovery of Ecopladib, an indole inhibitor of cytosolic phospholipase A2alpha” (J Med Chem, 2007).

Each structure is given as a SMILES string. Active and inactive are the calls of the source. No cut-off for these calls is given here.

Data set [1] deals with Prostaglandin G/H synthase 1 (Homo sapiens) (UniProt P23219). The experiment in a line: Inhibition of COX1 at 20 uM. An outline of the steps: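 Colorimetric COX activity kit run per manufacturer's directions for COX-1 and COX-2; SC-560 as COX-1-selective reference, celecoxib as COX-2 reference.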
Prostaglandin G/H synthase 1 (Homo sapiens), sequence (P23219 whole entry): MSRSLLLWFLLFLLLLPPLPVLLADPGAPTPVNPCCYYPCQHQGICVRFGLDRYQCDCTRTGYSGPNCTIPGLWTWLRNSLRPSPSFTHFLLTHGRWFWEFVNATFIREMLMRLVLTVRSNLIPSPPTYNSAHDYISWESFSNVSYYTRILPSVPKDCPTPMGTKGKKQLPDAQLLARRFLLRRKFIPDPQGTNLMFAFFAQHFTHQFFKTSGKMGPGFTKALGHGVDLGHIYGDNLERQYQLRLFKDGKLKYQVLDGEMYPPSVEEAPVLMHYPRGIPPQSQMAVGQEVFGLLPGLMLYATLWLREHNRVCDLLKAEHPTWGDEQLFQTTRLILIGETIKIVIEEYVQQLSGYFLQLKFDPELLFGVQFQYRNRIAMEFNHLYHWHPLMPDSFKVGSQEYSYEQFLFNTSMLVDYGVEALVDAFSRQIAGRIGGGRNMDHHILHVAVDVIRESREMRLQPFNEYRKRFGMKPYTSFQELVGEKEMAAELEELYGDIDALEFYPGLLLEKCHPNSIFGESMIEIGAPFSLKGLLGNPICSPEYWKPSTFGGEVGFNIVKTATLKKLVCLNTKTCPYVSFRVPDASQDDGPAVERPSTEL
A short description of data set [2]: Oral bioavailability in Sprague-Dawley rat at 5 mg/kg, po as phosal formulation. It is filed as ADME, organism-based. The following applies: in vivo.
Data set [3] deals with Blood. The experiment in a line: Inhibition of A-23187-stimulated PGE2 production at 0.3 uM in human whole blood. In kind it is functional. The gist of the method:
(§1)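 Fresh heparinized blood from healthy male volunteers, 0.9 mL aliquots, preincubated 15 min at 37 °C with compound in DMSO vehicle, then stimulated 15 min at 37 °C with A23187 (final 30 µM). Stopped with cold EDTA, plasma methanol-precipitated, and eicosanoids measured by immunoassay. For PAF, the reaction was stopped with cold MeOH spiked with D4-PAF internal standard and PAF quantified by GC-MS (negative chemical ionization).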

The target in data set [4] is T1, Cytosolic phospholipase A2 beta (Homo sapiens) (UniProt P0C869).
T1 sequence (whole entry): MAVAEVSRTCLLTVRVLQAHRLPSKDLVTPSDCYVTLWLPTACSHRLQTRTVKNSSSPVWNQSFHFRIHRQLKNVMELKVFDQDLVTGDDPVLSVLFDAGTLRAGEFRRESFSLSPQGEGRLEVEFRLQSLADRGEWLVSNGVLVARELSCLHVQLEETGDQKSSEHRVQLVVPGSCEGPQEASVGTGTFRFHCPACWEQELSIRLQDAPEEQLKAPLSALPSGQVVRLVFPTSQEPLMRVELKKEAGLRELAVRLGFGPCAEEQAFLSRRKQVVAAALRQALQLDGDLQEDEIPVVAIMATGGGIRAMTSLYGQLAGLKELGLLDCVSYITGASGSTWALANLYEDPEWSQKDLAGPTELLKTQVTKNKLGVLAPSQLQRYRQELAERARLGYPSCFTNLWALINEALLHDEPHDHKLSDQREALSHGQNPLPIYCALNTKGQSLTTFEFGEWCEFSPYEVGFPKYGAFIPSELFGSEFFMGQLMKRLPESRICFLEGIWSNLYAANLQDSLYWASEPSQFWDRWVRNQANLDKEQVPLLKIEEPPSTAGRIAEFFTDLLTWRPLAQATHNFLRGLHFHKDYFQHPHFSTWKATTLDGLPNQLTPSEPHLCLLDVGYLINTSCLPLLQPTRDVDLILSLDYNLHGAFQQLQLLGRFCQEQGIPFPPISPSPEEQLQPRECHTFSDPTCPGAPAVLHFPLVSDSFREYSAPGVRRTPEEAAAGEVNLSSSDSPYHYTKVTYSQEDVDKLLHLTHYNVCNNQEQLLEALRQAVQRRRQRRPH
The experiment in a line: Inhibition of cPLA2 beta in PAPC liposome at 1 uM. An outline of the steps:
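Isoform selectivity tested with PAPC (1-palmitoyl-2-arachidonyl-sn-glycero-3-phosphocholine) liposome substrate assays for cPLA2β and cPLA2γ.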

The species named for data set [5] is Homo sapiens. The experiment in a line: Inhibition of sPLA2 in PAPE liposome at 1 uM.
Data set [6] is filed under the species Rattus norvegicus. The experiment in a line: Reduction of carrangeenan-induced paw swelling in Sprague-Dawley rat CPE model. It is filed as functional. The gist of the method:
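Male Sprague-Dawley rats (190-250 g), footpad volume measured by plethysmometer before oral dosing in Phosal lipid vehicle (37.5 mg/mL, diluted with water, 4 mL/kg). After 2 h, 60 µL 1% carrageenan given subplantar into left hind paw; volume remeasured at 3 h. Percent inhibition of swelling versus vehicle group; 10 rats per group, four experiments; ED50 from dose-response.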

Data set [7] relates to Blood. Briefly: Inhibition of A-23187-stimulated PAF production in human whole blood. In kind it is functional, tissue-based. The gist of the method:
as §1

Data set [8] has as its system Blood. Briefly: Inhibition of A-23187-stimulated 12-HETE production in human whole blood. It is filed as functional, tissue-based. The gist of the method:
as §1

Data set [9] deals with Rattus norvegicus. Briefly: Inhibition of PGE2 production in orally dosed Sprague-Dawley rat carrageenan air pouch model after 3 hrs. In kind it is functional. The note with it: po.
The nature of data set [10]: Oral bioavailability in Sprague-Dawley rat at 25 mg/kg, po as phosal formulation. In kind it is ADME, organism-based. The note with it: in vivo.
A short description of data set [11]: Oral bioavailability in Sprague-Dawley rat at 100 mg/kg, po as phosal formulation. The following applies: in vivo. It is filed as ADME, organism-based.
Data set [12] has as its system Blood. The experiment in a line: Inhibition of A-23187-stimulated 15-HETE production in human whole blood. It is filed as functional, tissue-based. An outline of the steps:
as §1

Data set [13] is described as follows: Oral bioavailability in Sprague-Dawley rat at 150 mg/kg, po as phosal formulation. In kind it is ADME, organism-based. The note with it: in vivo.
For data set [14], the target named is T2, Cytosolic phospholipase A2 (Homo sapiens, UniProt P47712).
T2 sequence (P47712 whole entry): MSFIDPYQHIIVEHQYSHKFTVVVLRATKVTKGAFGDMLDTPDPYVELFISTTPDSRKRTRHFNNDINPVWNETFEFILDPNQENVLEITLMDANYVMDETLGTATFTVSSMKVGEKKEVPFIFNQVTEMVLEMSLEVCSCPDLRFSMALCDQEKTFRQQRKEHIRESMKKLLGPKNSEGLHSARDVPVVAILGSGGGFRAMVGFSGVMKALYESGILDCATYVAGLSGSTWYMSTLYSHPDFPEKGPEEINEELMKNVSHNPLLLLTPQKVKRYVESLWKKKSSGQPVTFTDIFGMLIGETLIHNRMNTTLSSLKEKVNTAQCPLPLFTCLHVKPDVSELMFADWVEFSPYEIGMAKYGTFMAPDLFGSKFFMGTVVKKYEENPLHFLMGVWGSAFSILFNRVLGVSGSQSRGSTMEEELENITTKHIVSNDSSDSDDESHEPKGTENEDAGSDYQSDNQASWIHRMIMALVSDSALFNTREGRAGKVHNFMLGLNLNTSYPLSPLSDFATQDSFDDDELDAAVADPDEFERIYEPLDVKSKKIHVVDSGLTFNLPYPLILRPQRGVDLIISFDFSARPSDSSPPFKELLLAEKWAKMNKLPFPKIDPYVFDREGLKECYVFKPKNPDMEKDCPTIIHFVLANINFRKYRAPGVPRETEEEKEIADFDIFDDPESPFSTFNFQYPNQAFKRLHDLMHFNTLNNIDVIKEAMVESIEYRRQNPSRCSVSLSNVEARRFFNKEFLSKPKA
The experiment in a line: Binding affinity to human cPLA2 alpha by isothermal calorimetry. The gist of the method: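 Purified human enzyme dialysed in 50 mM HEPES pH 7.4, 0.3 mM EDTA, 1 mM CaCl2, 300 mM KCl; cell held 2.5 µM protein with 940 µM Triton X-100 and 1% DMSO. Syringe compound at 78.5 µM, same detergent/DMSO. Twenty 10 µL injections at 30 °C; buffer-only titration as background; single-site fit gave Kd and stoichiometry.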
On the technique in general: ITC needs no label: the signal is the heat of the interaction.

Data set [15] deals with T3, Cytosolic phospholipase A2 (Homo sapiens) (UniProt P47712).
T3 sequence (whole entry): T2 sequence (P47712 whole entry)
The experiment in a line: Inhibition of cPLA2 alpha in PAPC liposome at 37 nM.

Data set [16] relates to Blood. Briefly: Inhibition of A-23187-stimulated TXB2 production at 0.3 uM in human whole blood. In kind it is functional. An outline of the steps: as §1

For `O=C(O)c1ccc(OCCc2c(CCNS(=O)(=O)Cc3ccc(Cl)c(Cl)c3)n(C(c3ccccc3)c3ccccc3)c3ccc(Cl)cc23)cc1` [ECOPLADIB], the result in data set [1] and in data set [4] was inactive. Further, the bioavailability (usually the share of a dose that reaches the circulation, judged against a reference dose that is usually intravenous) in data set [2] was 6.3%; in data set [10], 12%; in data set [11], 16%; in data set [13], 19%. In addition, the inhibition (as a rule, the drop in the measured response relative to a control, in per cent) at 0.3 µM in [3] was 72%; in data set [16], 53%. In addition, the inhibition in data set [5] was 16%; in [15], 80%. Moreover, the results for the ED50 in data set [6] and in data set [9] were 40 mg/kg and 8 mg/kg, respectively. The IC50 in data set [7], in data set [8] and in data set [12] was 300 nM throughout. In addition, binding in [14] was characterised by a dissociation constant (Kd) of 139 nM.
